Experiments:
Assay type in all cases: functional
[1] = tested on: HL-60; experiment: Antiproliferative activity against human HL60 cells after 72 hrs by SRB assay; settings: Homo sapiens, HL-60, 72 h
Procedure, shortened: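 HL60 human promyelocytic leukemia cells were seeded and grown for 24 h, then given compounds and cultured for another 72 h. Read-out was SRB, per the table footnote. GI50 was obtained by the Logit method from three or more independent experiments.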

[2] = tested on: A549; experiment: Antiproliferative activity against human A549 cells after 72 hrs by MTT assay; settings: Homo sapiens, A549, 72 h
Procedure, shortened: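 A549 human lung adenocarcinoma epithelial cells were seeded and grown for 24 h, then exposed to compounds for a further 72 h. Proliferation was read by MTT, as assigned in the table footnote. GI50 was calculated by the Logit method from at least three independent experiments.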

[3] = tested on: HL-60; experiment: Antiproliferative activity against human HL60 cells at 10^-8 mol/L after 72 hrs by SRB assay; settings: HL-60, 72 h
[4] = tested on: HL-60; experiment: Antiproliferative activity against human HL60 cells at 10^-7 mol/L after 72 hrs by SRB assay; settings: HL-60, 72 h
[5] = tested on: HL-60; experiment: Antiproliferative activity against human HL60 cells at 10^-6 mol/L after 72 hrs by SRB assay; settings: HL-60, 72 h
[6] = tested on: A549; experiment: Antiproliferative activity against human A549 cells at 10^-6 mol/L after 72 hrs by MTT assay; settings: A549, 72 h
[7] = tested on: A549; experiment: Antiproliferative activity against human A549 cells at 10^-8 mol/L after 72 hrs by MTT assay; settings: A549, 72 h
[8] = tested on: A549; experiment: Antiproliferative activity against human A549 cells at 10^-7 mol/L after 72 hrs by MTT assay; settings: A549, 72 h

Row | Structure (SMILES) | GI50 [1] [nM] | GI50 [2] [nM] | inhibition at 0.01 µM [3] [%] | inhibition at 0.1 µM [4] [%] | inhibition at 1 µM [5] [%] | inhibition at 1 µM [6] [%] | inhibition at 0.01 µM [7] [%] | inhibition at 0.1 µM [8] [%]
1 | COc1ccc2c3c(c4cc(OC)c(OC)cc4c2c1)CN1CCCC[C@@H]1C3 | 500 | 900 | – | – | – | – | – | –
2 | COc1cc2c3c(c4cc(OC)c(OC)cc4c2cc1OC)[C@H](O)[C@@H]1CCCCN1C3 | 300 | 400 | – | – | – | – | – | –
3 | COc1cc2c3c(c4cc(OC)c(OC)cc4c2cc1OC)[C@@H](O)[C@H]1CCCCN1C3 | < 1 | 70 | – | – | – | – | – | –
4 | COc1ccc2c3c(c4cc(OC)c(OC)cc4c2c1)[C@H](O)[C@@H]1CCCCN1C3 | 40 | 1000 | – | – | – | – | – | –
5 | COc1ccc2c3c(c4cc(OC)c(OC)cc4c2c1)CN1CCCC[C@H]1[C@H]3O | < 1 | 400 | – | – | – | – | – | –
6 | COc1ccc2c3c(c4cc(OC)c(OC)cc4c2c1)CN1CCCC[C@@H]1[C@@H]3O | < 1 | 300 | – | – | – | – | – | –
7 | COc1cc2c3c(c4cc(OC)c(OC)cc4c2cc1OC)[C@H](O)[C@@H]1CCCN1C3 | – | 670 | 34.5 | 59.5 | 85 | 80.9 | 17.1 | 55
8 | COc1cc2c3c(c4cc(OC)c(OC)cc4c2cc1OC)[C@@H](O)[C@@H]1CCCN1C3 | – | – | 3.9 | 8.2 | 49.8 | 50 | 5.2 | 8.2
9 | COc1cc2c3c(c4ccc(O)cc4c2cc1OC)CN1CCC[C@@H]1C3 | < 1 | < 1 | 86.5 | 87.1 | 89.7 | 94.8 | 86 | 92.3
10 | COc1ccc2c3c(c4cc(OC)c(OC)cc4c2c1)[C@@H](O)[C@H]1CCCCN1C3 | < 1 | 20 | – | – | – | – | – | –
11 | COc1cc2c3c(c4cc5c(cc4c2cc1OC)OCO5)CC1CCCN1C3 (racemic) | – | – | 11.7 | 9.4 | 62.9 | 70.3 | 15.9 | 22.4
12 | COc1cc2c3c(c4cc5c(cc4c2cc1OC)OCO5)CN1CCCC1C3 (racemic) | – | – | 14.8 | 56.4 | 88.4 | 80.9 | 16.9 | 51.6
13 | c1c2c(cc3c1c1c(c4cc5c(cc43)OCO5)CN3CCCC3C1)OCO2 (racemic) | – | – | 10.4 | 8.3 | 13.6 | 40.8 | 5.7 | 5.2
14 | COc1cc2c3c(c4cc5c(cc4c2cc1OC)OCCO5)CC1CCCN1C3 (racemic) | – | 360 | 3.8 | 37 | 83.1 | 87.4 | 14 | 58.2
15 | COc1cc2c3c(c4cc5c(cc4c2cc1OC)OCCO5)CN1CCCC1C3 (racemic) | – | 970 | 16 | 52.2 | 84.4 | 85.6 | 2.1 | 78.9
16 | c1c2c(cc3c1c1c(c4cc5c(cc43)OCCO5)CN3CCCC3C1)OCCO2 (racemic) | – | – | 0 | 8.2 | 11.2 | 38.6 | 8.7 | 6.3
17 | COc1cc2c3c(c4cc(OC)c(OC)cc4c2cc1OC)CN1CCCC1C3 (racemic) [(+/-)-TYLOPHORINE] | 100 | 1300 | 14.9 | 40.5 | 71.3 | 72.3 | 6 | 61.4
18 | COc1ccc2c3c(c4cc(OC)c(OC)cc4c2c1)C[C@H]1CCCN1C3 [(-)-ANTOFINE] | < 1 | 10 | – | – | – | – | – | –
19 | COc1cc2c3c(c4cc(OC)c(OC)cc4c2cc1OC)CN1CCC[C@H]1C3 [(S)-TYLOPHORINE] | 10 | 700 | – | – | – | – | – | –
20 | COc1ccc2c3c(c4cc(OC)c(OC)cc4c2c1)C[C@H]1CCCCN1C3 [CRYPTOPLEURINE] | < 1 | < 1 | – | – | – | – | – | –
21 | COc1ccc2c3c(c4cc(OC)c(OC)cc4c2c1)C[C@@H]1CCCN1C3 [HYPOESTESTATIN 1] | 200 | 300 | – | – | – | – | – | –
22 | COc1cc2c3c(c4cc(OC)c(OC)cc4c2cc1OC)CN1CCC[C@@H]1C3 [TYLOPHORINE] | 100 | 500 | – | – | – | – | – | –

Source: ChEMBL document CHEMBL1955742, “Synthesis and SAR studies of phenanthroindolizidine and phenanthroquinolizidine alkaloids as potent anti-tumor agents” (2012)
